According to ChEMBL document CHEMBL3997800, “Discovery of Multitarget Agents Active as Broad-Spectrum Antivirals and Correctors of Cystic Fibrosis Transmembrane Conductance Regulator for Associated Pulmonary Diseases” (J Med Chem, 2017):
Activity calls are given as the source filed them. No cut-off for these calls is given here.

Key:
Enterovirus A71 [1] = assay: Antiviral activity against Enterovirus 71 infected in RD cells assessed as reduction in virus-induced cytopathic effect incubated for 2 to 3 days; assay type: functional, cell-based
Summary of the method: (§1)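 RD cells seeded at 20 000/well in MEM with 2% FCS and infected with EV71. Three 8-step 1:5 dilution series from 100 μM. Incubated 2-3 days until maximal CPE, then scored for CPE reduction. EC50 is the median of three dose-response curves.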

[2] = Cytotoxicity against human RD cells after 2 to 3 days by MTS method; assay type: cell-based
Summary of the method: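 Uninfected RD cells, 20 000/well in 2% FCS medium, run in parallel with the antiviral assay. Three 8-step 1:5 dilution series from 100 μM, 2-3 days. Read-out by 5% MTS, 1.5 h at 37 °C, absorbance 498 nm, as % of untreated controls. CC50 is the 50% metabolic activity point, median of 3 curves.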

[3] = Inhibition of full length recombinant His6-tagged PI4K3beta (unknown origin) expressed in Sf9 insect cells using PI : PS as substrate in presence of [gamma-33P]-ATP by scintillation counting method; set-up: species or system Homo sapiens
[4] = Selectivity index, ratio of CC50 for human RD cells to EC50 for Enterovirus 71; assay type: toxicity; conditions: read-out: Ratio CC50/EC50
Summary of the method: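 SI is CC50/EC50. CC50 is from the MTS assay on uninfected RD cells and EC50 from the EV71 CPE-reduction assay, both medians of three dose-response curves run in parallel.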

[5] = (§2) Inhibition of full length recombinant His6-tagged PI4K3alpha (unknown origin) expressed in Sf9 insect cells assessed as residual activity at 100 uM using PI : PS as substrate in presence of [gamma-33P]-ATP by scintillation counting method relative to control; conditions: Homo sapiens
[6] = test system: Cystic fibrosis transmembrane conductance regulator (Homo sapiens), P13569 [F508del]; assay: Potentiator activity at CFTR F508 deletion mutant (unknown origin) expressed in HEK293 cells assessed as increase in aninon permeability at 10 uM […] by YFP probe based imaging method; assay type: cell-based
[7] = biological target: PI3-kinase p110-alpha/p85-alpha (Homo sapiens) (UniProt P27986+P42336); assay: as §2, with “recombinant human N-terminal” for “recombinant”, “PI3Kalpha (1 to 1068 residues)/full length human N-terminal myc-tagged P85alpha (1 to 724 residues)” for “PI4K3alpha (unknown origin)”
enterovirus D68 = assay: Antiviral activity against Enterovirus 68 after 2 to 3 days; assay type: functional
Echovirus E11 = assay: Antiviral activity against Echovirus 11 after 2 to 3 days; assay type: functional; conditions: Enterovirus B
[8] = Selectivity index, ratio of CC50 for human RD cells assessed as change in cell morphology to EC50 for Enterovirus 71; assay type: toxicity; conditions: read-out: Ratio CC50/EC50
Summary of the method: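 SI is CC50/EC50. CC50 is from microscopically detected morphology change in uninfected RD cells and EC50 from the EV71 CPE-reduction assay in RD cells.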

Poliovirus 1 = assay: Antiviral activity against Poliovirus 1 after 2 to 3 days by cell based MTS assay; assay type: functional; conditions: Enterovirus C
Summary of the method: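 Vero cells seeded at 20 000/well in MEM with 2% FCS. Three 8-step 1:5 dilution series from 100 μM, then virus, then cells; 2–3 days until maximal CPE. Read-out: 5% MTS for 1.5 h at 37°C, absorbance at 498 nm, expressed as % of untreated controls. EC50 taken as the median of 3 dose-response curves.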

[9] = Cytotoxicity against human RD cells assessed as change in cell morphology by microscopic method; assay type: cell-based
Summary of the method: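 Uninfected, compound-treated RD cells were inspected by microscope. CC50 was taken from microscopically detectable alteration of cell morphology.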

rhinovirus A2 = assay: Antiviral activity against Rhinovirus 2 after 2 to 3 days by cell based MTS assay; assay type: functional
Coxsackievirus B3 = assay: Antiviral activity against Coxsackievirus B3 after 2 to 3 days by cell based MTS assay; assay type: functional; conditions: Enterovirus B
rhinovirus B14 = assay: Antiviral activity against Rhinovirus 14 after 2 to 3 days by cell based MTS assay; assay type: functional; conditions: Rhinovirus B; read-out: EC50
Enterovirus A71 [10] = assay: Antiviral activity against Enterovirus 71 infected in RD cells assessed as reduction in virus-induced cytopathic effect; assay type: functional, cell-based; conditions: Enterovirus A; summary of the method: as §1
[11] = test system: Cystic fibrosis transmembrane conductance regulator (Homo sapiens), P13569 [F508del]; assay: Corrector activity at CFTR F508 deletion mutant (unknown origin) expressed in HEK293 cells assessed as increase in steady-state level of F508 deletion mutant at plasma membrane at 10 uM preincubated for 24 hrs followed by compound washout by pHTomato dye based fluorescence imaging method; assay type: cell-based
Summary of the method: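 HEK293 cells were transiently transfected (Lipofectamine 2000) with F508del-CFTR-pHTomato plus co-expressed soluble eGFP, then kept 24 h at 37 °C. Next, 24 h at 30 °C with 10 μM drug. Imaging in pH 7.4 HEPES buffer, then extracellular pH shifted to ~6.5 (MES) and ~8.8 (Tris). The eGFP-normalized fluorescence rise (ΔF) estimates membrane CFTR.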

[12] = Enterovirus A, RD, read-out: EC50

Chain of Cystic fibrosis transmembrane conductance regulator (Homo sapiens), P13569 [F508del] (P13569 as listed by the source): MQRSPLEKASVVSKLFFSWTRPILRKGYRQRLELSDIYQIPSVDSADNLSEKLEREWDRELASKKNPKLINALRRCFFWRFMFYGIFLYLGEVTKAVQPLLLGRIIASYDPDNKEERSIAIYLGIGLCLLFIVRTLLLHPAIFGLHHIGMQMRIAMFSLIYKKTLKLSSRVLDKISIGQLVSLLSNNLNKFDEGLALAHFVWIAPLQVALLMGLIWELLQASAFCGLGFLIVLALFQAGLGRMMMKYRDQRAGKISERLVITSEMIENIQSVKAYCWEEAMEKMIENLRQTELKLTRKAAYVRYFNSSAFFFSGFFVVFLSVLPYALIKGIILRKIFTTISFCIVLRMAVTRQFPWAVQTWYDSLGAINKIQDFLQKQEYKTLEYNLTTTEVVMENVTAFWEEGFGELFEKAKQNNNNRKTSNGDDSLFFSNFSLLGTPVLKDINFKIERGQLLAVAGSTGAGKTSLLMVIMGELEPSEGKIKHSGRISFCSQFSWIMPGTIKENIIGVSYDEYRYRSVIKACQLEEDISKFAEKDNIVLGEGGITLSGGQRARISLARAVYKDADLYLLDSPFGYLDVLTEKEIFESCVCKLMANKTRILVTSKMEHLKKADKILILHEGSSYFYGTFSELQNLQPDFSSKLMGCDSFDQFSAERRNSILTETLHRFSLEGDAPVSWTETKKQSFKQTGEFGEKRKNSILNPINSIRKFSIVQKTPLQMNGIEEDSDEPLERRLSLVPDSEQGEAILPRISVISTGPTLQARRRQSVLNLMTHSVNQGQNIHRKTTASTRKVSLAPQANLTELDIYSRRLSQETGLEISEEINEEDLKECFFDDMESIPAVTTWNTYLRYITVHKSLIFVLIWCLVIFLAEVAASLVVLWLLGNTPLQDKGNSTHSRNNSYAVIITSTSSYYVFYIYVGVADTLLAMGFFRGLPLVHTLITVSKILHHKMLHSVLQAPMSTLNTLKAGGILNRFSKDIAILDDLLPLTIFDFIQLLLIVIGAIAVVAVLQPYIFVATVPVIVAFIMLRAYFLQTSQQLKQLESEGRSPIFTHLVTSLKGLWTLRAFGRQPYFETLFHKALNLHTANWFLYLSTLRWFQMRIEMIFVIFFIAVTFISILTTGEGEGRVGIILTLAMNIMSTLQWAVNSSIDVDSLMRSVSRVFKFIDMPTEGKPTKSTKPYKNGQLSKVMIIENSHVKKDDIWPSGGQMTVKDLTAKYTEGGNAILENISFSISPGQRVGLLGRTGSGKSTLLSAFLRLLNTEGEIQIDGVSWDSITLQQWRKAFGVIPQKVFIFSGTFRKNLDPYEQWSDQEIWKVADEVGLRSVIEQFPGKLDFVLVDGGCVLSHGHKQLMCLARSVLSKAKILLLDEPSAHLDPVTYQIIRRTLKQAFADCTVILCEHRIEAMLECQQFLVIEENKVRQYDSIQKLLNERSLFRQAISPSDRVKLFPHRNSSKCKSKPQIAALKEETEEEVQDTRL

**Q.** With CC(=O)c1cccc(Nc2nc(-c3sc(NC(=O)NC4CCCCC4)nc3C)cs2)c1 as the compound, how does the EC50 (Enterovirus A71 [1]; [12]) read?
**A.** 2 µM

**Q.** And the CC50 [2]?
**A.** 8.87 µM

**Q.** And the IC50 ([3]; read-out: IC50)?
**A.** 1.82 µM

**Q.** What about the selectivity ratio [4] of the same compound?
**A.** 4.4

**Q.** For CC(=O)c1cccc(Nc2nc(-c3sc(NC(=O)c4ccc(I)cc4)nc3C)cs2)c1, which EC50 (Enterovirus A71 [1]; [12]) is on record?
**A.** > 44.6 µM

**Q.** What about the IC50 ([3]; read-out: IC50) of the same compound?
**A.** > 50 µM

**Q.** Which results are given for COc1cccc(Nc2nc(-c3sc(NC(C)=O)nc3C)cs2)c1?
**A.** EC50 (Enterovirus A71 [1]; [12]): 1.2 µM; CC50 [2]: 9.17 µM; Activity [5]: 71%; IC50 ([3]; read-out: IC50): 1.55 µM; Activity [6]: inactive; selectivity ratio [4]: 5.9; Activity [7]: 51%

**Q.** Which EC50 (Enterovirus A71 [1]) does the source give for CC(=O)c1cccc(Nc2nc(-c3sc(NC(=S)NC4CCCCC4)nc3C)cs2)c1 here?
**A.** Not Active

**Q.** What about the IC50 ([3]; read-out: IC50) of the same compound?
**A.** > 50 µM

**Q.** With COc1ccc(Cl)cc1Nc1nnc(-c2csc(NC(=O)C(C)(C)C)n2)s1 as the compound, how does the EC50 (Enterovirus A71 [1]) read?
**A.** Not Active

**Q.** What about the IC50 [3] of the same compound?
**A.** Not Active

**Q.** Which results are given for CC(=O)Nc1nc(C)c(-c2csc(Nc3cccc(C(C)=O)c3)n2)s1?
**A.** EC50 (Enterovirus A71 [1]; [12]): 0.92 µM; CC50 [2]: 16.5 µM; EC50 (enterovirus D68): Not Active; EC50 (Echovirus E11): 1.57 µM; Activity [5]: 52%; IC50 ([3]; read-out: IC50): 0.48 µM; Activity [6]: inactive; selectivity ratio [8]: 10.6; EC50 (Poliovirus 1): 3.09 µM; CC50 [9]: 9.73 µM; EC50 (rhinovirus A2): Not Active; EC50 (Coxsackievirus B3): 2.17 µM; selectivity ratio [4]: 17.9; EC50 (rhinovirus B14): > 268 µM; Activity [7]: 37%

**Q.** With CC(=O)c1cccc(Nc2nc(-c3sc(NC(=O)c4ccc(C)cc4)nc3C)cs2)c1 as the compound, how does the EC50 (Enterovirus A71 [1]; [12]) read?
**A.** > 55.7 µM

**Q.** And the IC50 ([3]; read-out: IC50)?
**A.** > 50 µM

**Q.** With COc1ccc(-c2c(C)nn3c(NCCN4CCOCC4)cc(C)nc23)cc1OC as the compound, how does the EC50 (Enterovirus A71 [10]) read?
**A.** 0.73 µM

**Q.** With CC(=O)c1cccc(Nc2nc(-c3sc(NC(=O)c4ccccc4)nc3C)cs2)c1 as the compound, how does the EC50 (Enterovirus A71 [1]; [12]) read?
**A.** 0.51 µM

**Q.** And the CC50 [2]?
**A.** 5.75 µM

**Q.** And the EC50 (enterovirus D68)?
**A.** Not Active

**Q.** What about the EC50 (Echovirus E11) of the same compound?
**A.** 1.77 µM

**Q.** What about the Activity [5] of the same compound?
**A.** 81%

**Q.** What about the IC50 ([3]; read-out: IC50) of the same compound?
**A.** 18.9 µM

**Q.** What about the Activity [6] of the same compound?
**A.** inactive

**Q.** And the Activity [11]?
**A.** Active

**Q.** What about the selectivity ratio [8] of the same compound?
**A.** 23.1

**Q.** And the EC50 (Poliovirus 1)?
**A.** 2.23 µM

**Q.** What about the CC50 [9] of the same compound?
**A.** 11.8 µM

**Q.** What about the EC50 (rhinovirus A2; Rhinovirus A, read-out: EC50) of the same compound?
**A.** 2.05 µM

**Q.** And the EC50 (Coxsackievirus B3)?
**A.** 2.19 µM

**Q.** What about the selectivity ratio [4] of the same compound?
**A.** 11.3

**Q.** And the EC50 (rhinovirus B14)?
**A.** > 230 µM

**Q.** What about the Activity [7] of the same compound?
**A.** 54%

**Q.** For CC(=O)c1cccc(Nc2nc(-c3sc(NC(=O)NC45CC6CC(CC(C6)C4)C5)nc3C)cs2)c1, which EC50 (Enterovirus A71 [1]) is on record?
**A.** Not Active

**Q.** What about the IC50 ([3]; read-out: IC50) of the same compound?
**A.** 12.4 µM

**Q.** What does the source list for CC(=O)c1cccc(NC(=S)Nc2cccc(NC(=O)C(C)(C)C)c2)c1?
**A.** EC50 (Enterovirus A71 [1]): Not Active; IC50 [3]: Not Active

**Q.** With COc1ccc(Cl)cc1Nc1nnc(-c2csc(NC(=O)C(C)(C)C)n2)o1 as the compound, how does the EC50 (Enterovirus A71 [1]) read?
**A.** Not Active

**Q.** And the IC50 [3]?
**A.** Not Active
